Bioassay records (PubChem BioAssay)
eIF4H inh = human eIF4H binding inhibitors, primary screen, translation initiation inhibitor project, biochemical, uHTS, fluorescence polarization; eIF4H fluorescence polarization binding assay; inhibition, % at 35 µM; Eukaryotic translation initiation factor 4H (Homo sapiens), Q15056; 0.94% of 290,000 active; AID 2012, 2009;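 also: calls also rest on retests at 20 µM and on dose response follow-up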
MLLE-PAM2 inh = inhibitors of PABP1 MLLE–PAM2 peptide binding, primary screen, biochemical, fluorescence polarization, FITC-PAM2, GST-MLLE; Polyadenylate-binding protein 1 (Homo sapiens), P11940; inhibition, % at 20 µM; 0.36% of 360,000 active; in the data active = inhibition above about 35%, passing the limit was not always enough;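 also: plate controls were DMSO wells with GST-MLLE for no effect and wells lacking GST-MLLE protein for full effect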
eIF4E-4G inh = eIF4E–eIF4G protein interaction inhibitors, primary screen, biochemical, uHTS, TR-FRET, eIF4GI fragment; TR-FRET eIF4E-eIF4GI(517-606) binding, 2 h; inhibition, % at 21.7 µM; 0.37% of 220,000 active; Eukaryotic translation initiation factor 4E (Mus musculus) + Eukaryotic translation …;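 active = inhibition above about 30%, limit read from the data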;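 also: 0% = full FRET control wells and 100% = background wells lacking eIF4GI fragment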
SUMO HTRF inh = inhibitors of in vitro SUMOylation cascade, primary screen, biochemical, HTRF, uHTS; SUMO-conjugating enzyme UBC9 (Homo sapiens), P63279; HTRF SUMOylation assay, SAE1/SAE2 + UBC9; 0.36% of 290,000 active; inhibition, % at 35 µM; in the data active = inhibition above about 50%, passing the limit was not always enough
Target sequence (P63279 whole entry, looked up): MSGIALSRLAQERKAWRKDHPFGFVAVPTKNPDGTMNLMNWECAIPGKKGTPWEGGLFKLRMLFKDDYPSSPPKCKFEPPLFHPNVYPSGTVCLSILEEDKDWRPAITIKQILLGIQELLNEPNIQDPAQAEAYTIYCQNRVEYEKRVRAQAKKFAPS
PABP FP inh = PABP poly(A) RNA binding inhibitors, primary screen, biochemical, fluorescence polarization, uHTS; Polyadenylate-binding protein 1 (Homo sapiens), P11940; calls only at 35 µM; 1% of 290,000 active; AID 2014, 2009;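 also: calls also rest on retests at 20 µM and on dose response follow-up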
HCV core dimer = inhibitors of HCV core protein dimerization, primary screen, biochemical, TR-FRET, high-throughput | TR-FRET GST/Flag-core106 dimerization, 1536-well | inhibition, % at 5 µM | 0.33% of 300,000 active;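 active = inhibition above the mean of all tested compounds plus 3 SD, set per screening campaign, cut at about 45% in these data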
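System: GST/Flag-tagged HCV core106 proteins. Incubation: compound-protein-antibody incubation 4 h at 22.5 °C. Technique: HTRF with 340 nm excitation, 617/671 nm emission. Medium: KF-containing HEPES buffer, pH 7.45, DTT, CHAPS, BSA. Read-out: inhibition (%) from 671 over 617 nm ratio. Also added: Eu(K)-anti-GST 90 ng/mL plus XL665-anti-Flag 1 µg/mL.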
An asterisk follows results filed as active; i = inactive; / = no result shown; + = active, no number; [ ] = remark or other dose. Most compounds without a hit are left out; they make up all but 1.8% or so of the library. Unless noted, no rule for the calls is given here.

SMILES	eIF4H inh	MLLE-PAM2 inh	eIF4E-4G inh	SUMO HTRF inh	PABP FP inh	HCV core dimer
COc1cc(SC)ccc1C(=O)OCC(=O)N1CCN(C(C)=O)CC1	/	-8	/	/	/	-2
NC(=O)c1c(NC(=O)CN2C(=O)NC(Cc3ccccc3)C2=O)sc2c1CCC2 (stereo not drawn)	23	-18	14	16	i	11
Cc1cc(C)n2c(SC/C(O)=C(\C#N)c3nc4ccccc4[nH]3)nnc2n1	80*	-23	9	37	+	75*
O=C(Cn1nnc(-c2cc(C(F)(F)F)cc(C(F)(F)F)c2)n1)NNC(=S)Nc1ccc(Cl)cc1	14	41*	4	-31	i	4
O=C1NN(c2ccc(Cl)c(Cl)c2)C(=O)/C1=C/c1cccc(OC(=O)c2cccs2)c1	82*	/	-5	44	+	-6
COc1ccc(NC(=O)COC(=O)CCNS(=O)(=O)c2ccc(Cl)cc2)cc1	-3	-14	-12	-14	i	-6
COC(=O)Cn1c(=O)c2c(nc3n2CCCN3CCc2ccccc2)n(C)c1=O	-2	-13	/	-6	i	-3
Cc1cc(C(=O)O)ccc1-c1ccc(/C=C2\NC(=O)N(Cc3ccc(F)cc3)C2=O)o1	81*	-4	5	36	+	4
O=C(Nc1ccncc1)c1ccc(Cl)c(S(=O)(=O)N2CCc3ccccc32)c1	/	-5	/	/	/	5
O=c1/c(=C/c2ccco2)sc2n1CN(c1ccccc1)CN=2	-8	-10	0	-2	i	-6
Clc1ccc(C(c2nnnn2C2CCCC2)N2CCN(c3nc4ccccc4s3)CC2)cc1 (stereo not drawn)	/	-8	/	/	/	2
Oc1ccccc1/C=C/c1noc(-c2ccccc2O)n1	3	12	6	3	+	9
COC(=O)c1cc([N+](=O)[O-])c(-n2cncn2)c([N+](=O)[O-])c1	71	2	0	12	+	/
CCOc1cccc(=O)c2c(C)n(CC(=O)c3ccccc3)c(C)c12	52	-27	1	19	i	37
O=C1CCNc2c(Cl)cc(Cl)cc21	51*	27	0	26	i	1
COc1ccc(C2=CC3=C(Br)C(=O)C(C)(O)C(=O)C3=CO2)cc1 (stereo not drawn)	43	-3	1	7	+	24
CC(C(=O)c1ccc(Br)cc1)[n+]1cccc2ccccc21 (stereo not drawn)	90	-28	/	5	+	4
CCCNc1c(F)c(F)c2c(C)c3ccccc3nc2c1F	101*	121	-1	13	+	24
COc1ccc(C2=NS(=O)(=O)N(C)C(C(=O)NCc3ccc4c(c3)OCO4)=C2)cc1OC	4	4	/	14	i	-2
CCN(Cc1ccccc1)C(=O)Cn1cc(S(=O)(=O)NC)c(S(=O)(=O)NC)c1	2	-5	/	3	i	4
O=C(O)c1ccc(-n2cccc2/C=C2/SC(=O)N(CC(=O)N3CCCC3)C2=O)cc1	84*	6	/	41	+	-1
Nc1nc(C(c2ccccc2)c2ccccc2)cs1	7	-3	/	5	i	8
O=C(CCNc1ccc(Cc2ccncc2)cc1)c1ccc([N+](=O)[O-])cc1	-11	40*	-3	12	i	20
O=C(N/N=C/c1cc(Br)c(O)c(Br)c1O)c1ccc2c(c1)OCCO2	54*	-25	/	12	i	-6
Cc1n(-c2ccccc2)c2ccc(Cl)cc2[n+]1CCO	1	-93	2	-1	+	0
SMILES	eIF4H inh	MLLE-PAM2 inh	eIF4E-4G inh	SUMO HTRF inh	PABP FP inh	HCV core dimer
O=c1c2c([N+](=O)[O-])cc([N+](=O)[O-])cc2nc2ccccn12	82*	-4	/	27	+	38
O=C(OC[C@H]1O[C@@H](OC(=O)c2cc(O)c(O)c(OC(=O)c3cc(O)c(O)c(O)c3)c2)[C@H](OC(=O)c2cc(O)c(O)c(OC(=O)c3cc(O)c(O)c(O)c3)c2)[C@@H](OC(=O)c2cc(O)c(O)c(OC(=O)c3cc(O)c(O)c(O)c3)c2)[C@@H]1OC(=O)c1cc(O)c(O)c(OC(=O)c2cc(O)c(O)c(O)c2)c1)c1cc(O)c(O)c(OC(=O)c2cc(O)c(O)c(O)c2)c1	/	/	/	/	/	-122
Cc1ccccc1NC(=O)CSc1nnc(-c2ccco2)n1N	/	33	/	/	/	-1
N/C(=N\OC(=O)CSc1ccccc1)c1ccc([N+](=O)[O-])cc1	3	41*	-1	3	i	-1
CCC(Cc1ccccc1)NS(=O)(=O)c1ccc2c(c1)NC(=O)CO2 (stereo not drawn)	1	11	/	5	i	4
CC(C)CCSc1nc(N)c(C#N)cc1C#N	-2	-88	-26	2	i	64*
CC(=O)C(Cc1ccccc1)NC(=O)CN1CCN(Cc2ccccc2)CC1 (stereo not drawn)	2	-16	0	-14	i	0
O=C(CSc1nnc(Cc2ccccc2)o1)N1CCCc2ccccc21	-4	32	-5	7	i	-7
Cn1c(=O)n(CCCO)c(=O)c2c1nc1n2CCCN1Cc1ccccc1	-8	0	/	4	i	-3
Nc1ccc2oc(-c3cccs3)nc2c1	-4	-13	-15	56*	i	0
COC(=O)c1ccccc1CSc1nsc(/C=C/N(C)C)c1C#N	60	-75	/	-8	+	10
Oc1c(C(c2ccccc2Cl)N2CCCC2)ccc2cccnc12 (stereo not drawn)	15	18	10	-41	i	4
Cc1cc2cc(CNC(=O)c3ccc(Br)o3)ccc2n1C	31	62*	-15	-7	i	-1
CC1=NN(c2ccc(C)c(C)c2)C(=O)/C1=C\C=C\c1ccc([N+](=O)[O-])o1	92*	-66	21	38	i	63*
CCCCN1C(=O)Cc2c1nc(N)c1c(N)nc(N(CCC)CCC)c(C#N)c21	10	14	5	94*	i	24
COc1ccc(NS(=O)(=O)c2cccc(NC(=O)CCC(=O)c3ccc(Cl)cc3)c2)cc1	+	-4	3	-5	i	10
S=c1nc(-c2ccc(Cl)cc2)[nH][nH]1	-8	21	-5	24	i	2
CCCCCCN[C@H]1CCC2C3CC=C4C[C@@H](O)CC[C@]4(C)C3CC[C@@]21C (stereo partly drawn)	/	4	/	/	/	/
